Dynein transport = inhibitors of GR-EGFP nuclear translocation, primary screen, dynein cargo transport inhibitor project, imaging, high-content, 3617.4 mouse cells | test concentration mostly 20 µM; stimulated with dexamethasone, 1 µM; stronger effect = lower value | z-score, hits read low | hit rate 0.47% among 220,000;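 active means plate z-score of nuclear minus cytoplasmic receptor signal below a set negative limit, without overly bright fluorescence or cell loss, cut at about -3.5 in these data, passing the limit was not always enough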;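 further: z-score of nuclear minus cytoplasmic ring GR-EGFP intensity difference per well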
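Schedule: 48 h induction, then 1 h compound, then 30 min agonist, 37 °C. Buffer or medium: tetracycline-free induction medium containing charcoal-stripped FBS. Reagent: 1.0 µM final dexamethasone stimulus. Evaluation: nuclear versus cytoplasmic GR-EGFP signal, averaged per well. Signal: high-content fluorescence imaging after fixation.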
ATG4B inhibitor = ATG4B protease inhibitors, primary screen, biochemical, fluorescence, uHTS; Cysteine protease ATG4B (Homo sapiens), Q9Y4P1; ATG4B cleavage of LC3-PLA2, NBD-HPC fluorescence, 1 h; inhibition, % at 8.33 µM; hit rate 0.51% among 340,000; in the data active means inhibition above about 40%
MEKK2 WT-MEK5 = modulators of MEK5 binding to wildtype MEKK2, primary screen, biochemical, multiplex bead flow cytometry, Alexa488-MEK5; Mitogen-activated protein kinase kinase kinase 2 (Homo sapiens), Q9Y2U5; Alexa488-MEK5 binding to MEKK2 WT; actives lie on both sides; binding response (% of control), % at 10 µM; hit rate 1.1% among 290,000; AID 1531, 2009; in the data active means binding response below about 67% or above about 130%
MEKK3 PB1 HTS = modulators of MEKK3-MEK5 PB1 binding, primary screen, biochemical, wildtype MEKK3, multiplex bead flow cytometry, Alexa488-MEK5. Mitogen-activated protein kinase kinase kinase 3 (Homo sapiens), Q99759. bead-based flow cytometry, Alexa488-MEK5 binding to MEKK3; actives lie on both sides; 0 = blocked by unlabeled MEK5, 100 = vehicle. binding response (% of control), % at 10 µM. hit rate 1.4% among 290,000;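 active means binding response more than 3 SD above or below the average of its plate-row segment, actives on both sides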;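 further: Alexa488 bead fluorescence after subtracting the streptavidin-only scavenger bead signal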
Target sequence (Q99759 whole entry, looked up): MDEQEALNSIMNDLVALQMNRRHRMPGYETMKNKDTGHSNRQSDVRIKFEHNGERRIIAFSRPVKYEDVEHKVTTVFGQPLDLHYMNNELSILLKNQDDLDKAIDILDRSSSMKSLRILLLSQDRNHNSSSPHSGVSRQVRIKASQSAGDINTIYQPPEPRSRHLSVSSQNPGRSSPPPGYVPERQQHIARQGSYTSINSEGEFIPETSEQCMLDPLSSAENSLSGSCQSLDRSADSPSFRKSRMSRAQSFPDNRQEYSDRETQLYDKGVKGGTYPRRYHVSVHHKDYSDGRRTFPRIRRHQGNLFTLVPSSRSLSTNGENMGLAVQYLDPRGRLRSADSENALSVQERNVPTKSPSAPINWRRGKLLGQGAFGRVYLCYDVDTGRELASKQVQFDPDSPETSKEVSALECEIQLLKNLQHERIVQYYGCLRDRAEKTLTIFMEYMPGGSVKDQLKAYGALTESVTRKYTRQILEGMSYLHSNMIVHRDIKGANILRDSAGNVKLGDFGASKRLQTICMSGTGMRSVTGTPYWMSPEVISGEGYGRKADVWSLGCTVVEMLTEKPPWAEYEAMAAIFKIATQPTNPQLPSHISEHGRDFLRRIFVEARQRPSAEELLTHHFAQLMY
B2AR ag = beta2AR agonists driving receptor internalization, primary screen, cell-based, FAP fluorogen, flow cytometry | response, % (test concentration not listed) | Am2.2-beta2AR cells | Beta-2 adrenergic receptor (Homo sapiens), P07550 | hit rate 0.43% among 340,000;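 active means response above a set limit, near 3 SD of response in nonfluorescent compounds, cut at about 42% in these data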
MEKK2mut PB1 HTS = MEK5 binding signal on mutant MEKK2 PB1, primary screen, biochemical, multiplex bead flow cytometry, Alexa488-MEK5; Alexa488-MEK5 binding to MEKK2 mutant; percent response, % at 10 µM; hit rate 0.35% among 290,000; AID 1530, 2009; in the data active means percent response above about 24%, passing the limit was not always enough
MEKK2wt confirm = modulators of MEK5 binding to wildtype MEKK2, confirmation, biochemical, single concentration, multiplex bead flow cytometry. shares compounds with MEKK3 PB1 HTS. Alexa488-MEK5 binding to MEKK2 WT; actives lie on both sides. binding response (% of control), % at 10 µM. hit rate 2.4% among 5,900; in the data active means binding response below about 16% or above about 210%; inactive means in between
MEKK2mut-MEK5 = mutant MEKK2 PB1-MEK5 binding signal retest – biochemical, single concentration, multiplex bead flow cytometry, confirmation; hit rate 2% among 5,900; Alexa488-MEK5 binding to MEKK2 mutant; shares compounds with MEKK3 PB1 HTS; percent response, % at 10 µM; in the data active means percent response mostly above about 71%, no sharp cut-off; inactive means mostly below about 38%;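 further: higher means compound restores mutant binding toward wildtype level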
MEKK3 confirm = MEKK3 wild-type PB1 binding to MEK5, inhibitors, confirmation, biochemical, bead multiplex flow cytometry, single concentration, wildtype. shares compounds with MEKK3 PB1 HTS. hit rate 1.8% among 5,900. Alexa488-MEK5 binding to MEKK3; stronger effect = lower value. binding response (% of control), % at 10 µM;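 active means binding response below 72% of control, or above a set upper limit, though filed actives all read lower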;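 further: 100% = DMSO only wells and 0% = binding blocked by excess unlabeled MEK5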
* = called active by the depositor; · = not tested or not shown; ! = not confirmed by another sample; [ ] = remark or other dose. Only some compounds are listed: those with a hit (about 2.9% of all), similar ones and a draw of the others.

SMILES	Dynein transport	ATG4B inhibitor	MEKK2 WT-MEK5	MEKK3 PB1 HTS	B2AR ag	MEKK2mut PB1 HTS	MEKK2wt confirm	MEKK2mut-MEK5	MEKK3 confirm
O=C(OCCSCCOC(=O)C1CC=CCC1)C1CC=CCC1 (stereo unspecified)	·	5	·	·	1	·	·	·	·
CC(=O)Nc1ccc2ccc3cccc4ccc1c2c34	-1	-24	88	86	7	9	·	·	·
COC(=O)c1c(NC(=O)c2ccc(OC(C)C)cc2)sc2c1CC(C)(C)NC2(C)C	3	4	173*	104	38	46	160	28	106
Cc1ccc2c(c1)c1c3n2CCN(CC(O)CNC(C)C)C3CCC1 (stereo unspecified)	·	-1	169*	107	5	12	119	4	98
O=C(CSc1ccc(Br)cc1)NC1CCCCCC1	·	-4	·	·	-8	·	·	·	·
OC(CNCCc1ccc(Cl)cc1)COc1cc(Cl)ccc1Cl (stereo unspecified)	·	-15	122	107	-9	26*	128	22	105
CC(C)(C)CC(=O)O/N=C(\N)c1ccncc1	0.42	-3	105	107	2	2	·	·	·
Cc1cc(C)cc(Oc2ccc(NC(=O)C3CC=CCC3C(=O)O)cc2)c1 (stereo unspecified)	-1.2	-2	87	75*[inhibitor]	6	-4	102	-3	101
O=C(NCCOc1ccccc1)c1cc(S(=O)(=O)N2CCOCC2)ccc1F	·	-7	102	100	-2	2	·	·	·
Cc1ccc(NC(=O)CCCN2C(=O)c3cccc4cccc(c34)C2=O)cc1	0.021	-13	110	145*	-17	1	100	1	104
CN1CCN(CCCN2c3ccccc3Sc3ccc(C(F)(F)F)cc32)CC1	0.75	-1	168*	84	5	16	137	21	106
C=CCn1c(SCC(=O)NC2CCCCC2)nnc1-c1sc(N)nc1C	-0.021	0	3.0*[inhibitor]	3.0*[inhibitor]	-7	-13	97	2	104
C=CCN(C(=O)Cn1nc(C)n2c(cc3cc(C)ccc32)c1=O)c1ccccc1	·	-10	101	101	-2	-1	·	·	·
CCc1cc(=O)oc2cc(C)cc(OC(C)C(=O)NCCCN3CCCC3=O)c12 (stereo unspecified)	·	-3	95	100	0	0	·	·	·
COc1ccccc1CN1CCC(n2nccc2NC(=O)CCCc2ccccc2)CC1	·	-4	142*	103	-5	19	162	54	113
COc1ccc(NC(=O)CSc2ccc3nnc(-c4ccccn4)n3n2)c(OC)c1	·	-3	96	100	-3	0	·	·	·
O=C(C[n+]1cnn(CC(=O)c2ccc(Cl)cc2Cl)c1)c1ccc([N+](=O)[O-])cc1	-0.55	-6	157*	101	8	24	122	5	105
Cc1ccc(-c2c[n+](CC(=O)Nc3nc(-c4ccccc4)cs3)c3n2CCC3)cc1	-0.12	-8	183*	103	-4	47	174	68	108
Cc1nsc(Nc2ccccc2)c1C#N	0.34	-2	99	98	8	-4	·	·	·
CNC(=S)N1CCN(c2ccc(Cl)c(Cl)c2)CC1	-0.17	1	101	101	6	1	·	·	·
O=C(COC(=O)CCN1C(=O)/C(=C\C=C\c2ccccc2)SC1=S)Nc1cc(F)ccc1F	-0.95	24	58*[inhibitor]	92	-3	-34	68	-18	94
Cc1ccc(NC(=O)c2c([N+](=O)[O-])c(C(C)(C)C)nn2C)c(C)c1	-0.37	2	109	137*	-1	1	103	4	105
CCOc1ccccc1NC(=O)CCS(=O)(=O)c1ccc(Br)cc1	·	1	93	81*[inhibitor]	13	-12	95	-6	96
Cc1ccccc1N1CCN(S(=O)(=O)c2ccccc2)CC1	-0.65	37	92	98	6	-7	·	·	·
Cc1cccc2sc(NC(=O)c3cc(S(=O)(=O)N(C)C)ccc3N3CCCC3)nc12	-0.23	-11	101	104	10	-3	·	·	·
SMILES	Dynein transport	ATG4B inhibitor	MEKK2 WT-MEK5	MEKK3 PB1 HTS	B2AR ag	MEKK2mut PB1 HTS	MEKK2wt confirm	MEKK2mut-MEK5	MEKK3 confirm
O=C(CCCc1c[nH]c2ccccc12)NCc1ccccc1F	·	-9	100	99	-2	1	·	·	·
CCn1c(SCC(=O)c2c[nH]c3ccccc23)nc2cc(S(=O)(=O)N3CCOCC3)ccc21	-1.7	-3	62*[inhibitor]	96	-12	3	104	1	104
COc1cc(C(CCN2CCCC(C)C2)c2c(OC)cc(OC)c3c(-c4ccccc4)cc(=O)oc23)cc(OC)c1OC (stereo unspecified)	-3.5	23	138*	108	8	20	121	10	105
O=C(CNC(=O)Cc1cccc2ccccc12)NCc1ccc(F)cc1	·	-1	104	101	23	4	·	·	·
O=C(NC(=S)Nc1cccc(NC(=S)NC(=O)c2ccccc2)c1)c1ccccc1	·	5	·	·	13	·	·	·	·
S=C(Nc1ccc(Cl)c(Cl)c1)NC1CCN(Cc2ccccc2)CC1	·	24	168*	111	6	34*	171	35	110
CCOc1cc(CNCc2ccccc2)ccc1OCc1ccc(Cl)cc1	·	-5	160*	99	15	22	170	36	105
Cn1ccnc1C1CCCCN1Cc1nc(-c2ccc3c(c2)OCO3)no1 (stereo unspecified)	1.3	-1	104	99	6	0	·	·	·
c1ccc(-c2nc3c4ccccc4ccn3c2CN2CCOCC2)cc1	-0.35	-6	103	104	-11	1	·	·	·
COC(=O)[C@@H](NCc1cccc(CN[C@H](C(=O)OC)c2ccccc2)c1)c1ccccc1	·	-6	163*	107	-1	8	91	-7	93
CC(C)OC(=O)c1ccc(OC(=O)c2cccnc2)cc1	-0.67	-4	104	105	1	6	·	·	·

Screening data deposited in PubChem BioAssay by several laboratories.
